Screening results (PubChem BioAssay)
CaV13 FRET inh = Disruptors of the CACNA1D IQ motif to Ca2+-dependent inactivation inhibitor domain association, primary screening, Förster resonance energy transfer in intact living …. HEK cells, CFP/YFP FRET ICDI-IQ, plate reader, 10 min; percent FRET-ratio fall versus neutral wells. inhibition, % at 12.3 µM. hit rate 0.098% among 340,000. AID 743397;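 active means mean replicate inhibition of at least 30% and at least 1% of replicates passing that level; inconclusive means only one of the two criteria is met; inactive means neither criterion is met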;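 further: 0% = median of the neutral control wells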
SR-BI DiI inh = mouse SR-BI HDL lipid transfer inhibition; ldlA[mSR-BI] CHO cells, DiI-HDL uptake fluorescence, 3 h; inhibition, % at 12.5 µM; hit rate 0.96% among 320,000;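 active means mean replicate inhibition of at least 70% and a set share of replicates each scoring 70 or more; inconclusive means meets just one of the two criteria; inactive means fails both criteria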;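 further: 0% = median of neutral control wells and 100% = median of positive control wells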
Target sequence (Q61009 whole entry, looked up): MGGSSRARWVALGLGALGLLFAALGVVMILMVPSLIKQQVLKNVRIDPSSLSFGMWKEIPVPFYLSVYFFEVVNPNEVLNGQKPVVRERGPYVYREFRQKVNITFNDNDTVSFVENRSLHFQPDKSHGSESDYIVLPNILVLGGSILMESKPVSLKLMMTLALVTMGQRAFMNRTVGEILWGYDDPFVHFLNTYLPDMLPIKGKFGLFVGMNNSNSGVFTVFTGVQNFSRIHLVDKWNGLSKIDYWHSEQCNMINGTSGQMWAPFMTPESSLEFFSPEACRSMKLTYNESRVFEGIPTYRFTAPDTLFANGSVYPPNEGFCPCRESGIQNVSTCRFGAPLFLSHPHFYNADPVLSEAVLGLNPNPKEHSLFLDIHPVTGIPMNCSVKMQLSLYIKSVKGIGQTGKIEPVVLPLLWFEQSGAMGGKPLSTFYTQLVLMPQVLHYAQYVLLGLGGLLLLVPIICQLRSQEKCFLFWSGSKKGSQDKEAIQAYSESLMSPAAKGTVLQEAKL
Efflux pump inh = inhibitors of Candida antifungal efflux pumps expressed in yeast; S. cerevisiae Candida pump triplex, Nile Red efflux; hit rate 0.44% among 330,000; inhibition, % at 10 µM;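 active means plate passing quality check with inhibition over a set limit, or well fluorescence over plate mean plus 4 SD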;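 further: Nile Red retained in pooled yeast measured as flow cytometry median fluorescence; 0% = buffer negative control and 100% = Enniatin B positive control; higher means more Nile Red kept so more efflux inhibition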
SR-BI uptake up = SR-BI HDL lipid transfer activation; hit rate 0.096% among 320,000; activation, % at 12.5 µM; CHO ldlA[mSR-BI] cells, DiI-HDL uptake fluorescence, 3 h; 100 = double the neutral-control signal;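 active means mean replicate activation of at least 60% and every replicate at or above 60%; inconclusive means mean or all-replicate condition met, but not both; inactive means mean below 60% and not all replicates reaching 60%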;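 further: 0% = median plate neutral-control signal and 100% = twice that signal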
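Test system: SR-BI-overexpressing, LDLR-lacking CHO cells; Medium: Ham's F12 with 0.5% BSA, HEPES 25 mM, pH 7.4; Schedule: 3 h, 37 °C; Technique: bottom-read fluorescence, 550/595 nm.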
FN deposit inh = fibronectin deposition inhibition. AH1F fibroblasts, Alexa488-fibronectin deposition fluorescence, overnight. inhibition, % at 12.6 µM. hit rate 0.086% among 350,000. AID 743247;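 active means mean inhibition across replicates of 30% or more, regardless of how many single replicates reach that level; inconclusive means mean under 30% yet at least half of replicates reach 30%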;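 further: positive control wells lacked labelled fibronectin entirely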
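test system = AH1F fibroblasts assembling fluorescent fibronectin matrix | quantity = 10000 AH1F cells per well | buffer or medium = DMEM plus 2% serum, read in PBS | doses = single dose, pinned | incubation = 1 h cell attachment, overnight exposure to compound and label | detection = fluorescence at 485 nm excitation, 525 nm emission | read-out basis = inhibition from reduced deposited-fibronectin fluorescence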
* marks the source's active call; other numbers are inactive results; ? = inconclusive; · = no result shown; + = active, no number. A selection: hits, their analogues and other compounds. The true share with any hit is near 1.2%.

SMILES	CaV13 FRET inh	SR-BI DiI inh	Efflux pump inh	SR-BI uptake up	FN deposit inh
CCC1=NN(C(=O)c2ccc(Br)cc2)C(O)(c2ccccc2)C1 (configuration not stated)	-3.1	79.5*	0.3	-79.5	0.2
COCCN(CCOC)C(=O)c1sc2nc(-c3ccccc3)cn2c1C	-5.0	10.0	0.2	-10.0	-14.4
Cc1ccccc1S(=O)(=O)N1CC[C@@H]2[C@H]1c1cc(Br)ccc1N(C)[C@H]2CO	·	·	·	·	-12.5
C=CCN1C(=O)C(CC(=O)Nc2ccccc2F)S/C1=N\c1nccs1 (configuration not stated)	10.4	84.5*	0.1	-84.5	-1.6
CCc1nnc(NC(=O)c2ccc(OC)cc2OC)s1	·	16.5	0.2	-16.5	·
CNC[C@H]1Oc2c(NC(C)=O)cccc2C(=O)N(C)C[C@H]1C	·	·	·	·	-9.0
Cn1nc(-c2ccccc2)cc1NS(=O)(=O)c1ccccc1	-4.5	12.2	-0.1	-12.2	13.2
CCN(CC)c1ccc(/C=C(/C#N)c2nc3ccccc3[nH]2)c(OC(C)C)c1	·	94.1*	0.3	-94.1	·
COc1cc(/C=N/NC(=O)c2ccc(COc3cc(C)ccc3C(C)C)cc2)cc(OC)c1O	-6.0	53.8	-0.2	-53.8	-3.9
COc1ccc(C(=O)NC(=S)NNC(=O)c2ccco2)cc1	-2.2	-42.0	-0.1	42.0	11.2
COc1ccc2oc(C)c(C(=O)c3ccccc3)c2c1	-4.5	·	-0.1	·	-5.3
CCOC(=O)c1sc(Nc2ccc(Br)cc2)nc1C	-4.4	33.5	-0.1	-33.5	-11.8
CC1Sc2ccc(S(=O)(=O)N3CCC(C(=O)NCC(C)c4ccccc4)CC3)cc2NC1=O (configuration not stated)	-6.7	-132.7	-0.3	132.7*	-2.2
O=C(N/N=C/c1ccc([N+](=O)[O-])o1)c1cn(-c2ccccc2)nc1-c1ccc(Cl)cc1	-7.5	111.9*	-0.2	-111.9	-9.8
CCN(CC)c1ccc(NC(=O)COC(=O)/C=C/c2nc3ccccc3s2)cc1	-5.2	-6.7	0.0	6.7	-1.2
O=C(C[C@H]1C=C[C@@H](NC(=O)Nc2ccc3c(c2)OCO3)[C@@H](CO)O1)NCc1ccccc1	·	·	·	·	-7.7
Cc1cc(C)nc(NN=CC2=C(N3CCOCC3)/C(=C/c3ccc(Cl)cc3)CC2)n1	-5.4	75.6*	·	-75.6	-3.6
CC(C)OC(=O)c1c(NC(=O)Cn2cnc([N+](=O)[O-])n2)sc2c1CCCC2	-4.9	74.9*	-0.2	·	5.7
Cc1ccc(-n2c(C)cc(/C=N/NC(=O)Cn3c4ccccc4c(=O)c4ccccc43)c2C)cc1	+	30.7	0.1	-30.7	·
Cc1nn(-c2ccccc2)c(N2CCCC2)c1/C=N/NC(=O)c1cc(-c2ccccc2)nc2ccccc12	-3.7	88.3*	1.0	-88.3	-6.8
O=C(NNC(=O)c1ccccc1OCc1ccccc1)c1ccccc1F	-19.1	10.2	-0.3	-10.2	0.5
O=C(NNC(=S)NC1CCCCC1)c1ccccc1O	-6.5	117.7*	-0.2	-117.7	·
N#C[C@H]1[C@H](c2ccccc2-c2ccccc2F)[C@@H](CO)N1C(=O)C1CC1	·	·	·	·	-8.3
Cc1[nH]n(-c2ccccc2)c(=O)c1/C=N/NC(=O)c1cccc(F)c1	-16.5	132.4*	0.0	-132.4	6.3
COc1cc(-c2nc(-c3ccccc3)c(-c3ccc(F)cc3)[nH]2)cc2c1OCO2	-14.4	84.7*	0.0	-84.7	8.0
SMILES	CaV13 FRET inh	SR-BI DiI inh	Efflux pump inh	SR-BI uptake up	FN deposit inh
Cc1ccc(NS(=O)(=O)c2ccc3c(c2)n(C)c(=O)n3C)cc1	·	-135.3	-0.1	135.3*	·
COc1ccc(-c2csc(NC(=S)NC(=O)/C=C/c3ccco3)n2)cc1Br	-19.6	24.1	0.2	-24.1	-2.5
O=C(CCC(=O)OCCCC(F)(F)C(F)(F)F)Nc1ccccc1	-6.7	-41.0	-0.2	41.0	·
CCOC(=O)c1c(C)[nH]c(C(=O)COC(=O)c2ccc(N3CCCC3=O)cc2)c1C	-7.6	-62.8	0.1	62.8*	·
CCc1nnc(N/N=C/c2ccc(N3CCC(C)CC3)c([N+](=O)[O-])c2)n1N	-4.8	-5.3	0.4	5.3	2.9
COc1ccccc1CCNC(=O)C(=O)NCC1OCCN1S(=O)(=O)c1ccc(Br)cc1 (configuration not stated)	-6.6	-14.1	0.3	14.1	4.5
COc1ccc(NC(=O)Nc2ccc(OC)c(OC)c2)c([N+](=O)[O-])c1	-4.8	9.5	0.0	-9.5	0.0
